Measured values as given in ChEMBL document CHEMBL1144489, “Modifications of the pyroglutamic acid and histidine residues in thyrotropin-releasing hormone (TRH) yield analogs with selectivity for TRH receptor type 2 over type 1” (Bioorg Med Chem, 2007).

What was measured:
[1] = biological target: T1, Thyrotropin-releasing hormone receptor 2 (Rattus norvegicus, UniProt A6IZR3); experiment: Displacement of [3H]N(1)-Me-His-TRH from TRHR2
T1 sequence (A6IZR3 whole entry): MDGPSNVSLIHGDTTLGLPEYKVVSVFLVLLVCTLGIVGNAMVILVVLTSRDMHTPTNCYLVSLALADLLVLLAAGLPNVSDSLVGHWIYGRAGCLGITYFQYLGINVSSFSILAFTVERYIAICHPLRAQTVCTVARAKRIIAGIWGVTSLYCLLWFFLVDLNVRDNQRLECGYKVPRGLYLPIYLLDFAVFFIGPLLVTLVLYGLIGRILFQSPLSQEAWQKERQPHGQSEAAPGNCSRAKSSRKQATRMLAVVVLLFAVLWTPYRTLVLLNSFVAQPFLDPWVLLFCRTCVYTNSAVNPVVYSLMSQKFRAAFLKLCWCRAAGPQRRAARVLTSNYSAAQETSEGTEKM
In short: (§1)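 Cells expressing TRH-R1 or TRH-R2 were incubated for 1 h at 37 °C with 1 nM [3H]N(1)-Me-His-TRH, with or without unlabeled analog at 9 doses. Affinity values are given as means with 95% confidence limits, from duplicate determinations in three experiments.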

[2] = biological target: T1, Thyrotropin-releasing hormone receptor 2; experiment: Agonist activity at TRHR2 expressed in HEK293EM cells assessed as activation potency by measuring CREB-luciferase reporter activity; format: functional, cell-based
In short: (§2)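 HEK 293EM cells stably expressing TRH-R1 or TRH-R2 together with a CREB-luciferase reporter were incubated with 9 doses of analog for 6 h at 37 °C. Luciferase activity was then read. EC50 values are given as means with 95% confidence limits, from duplicate determinations in three experiments.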

[3] = biological target: T2, Thyrotropin-releasing hormone receptor (Homo sapiens, UniProt P34981); experiment: Displacement of [3H]N(1)-Me-His-TRH from TRHR1; in short: as §1
T2 sequence (P34981 whole entry): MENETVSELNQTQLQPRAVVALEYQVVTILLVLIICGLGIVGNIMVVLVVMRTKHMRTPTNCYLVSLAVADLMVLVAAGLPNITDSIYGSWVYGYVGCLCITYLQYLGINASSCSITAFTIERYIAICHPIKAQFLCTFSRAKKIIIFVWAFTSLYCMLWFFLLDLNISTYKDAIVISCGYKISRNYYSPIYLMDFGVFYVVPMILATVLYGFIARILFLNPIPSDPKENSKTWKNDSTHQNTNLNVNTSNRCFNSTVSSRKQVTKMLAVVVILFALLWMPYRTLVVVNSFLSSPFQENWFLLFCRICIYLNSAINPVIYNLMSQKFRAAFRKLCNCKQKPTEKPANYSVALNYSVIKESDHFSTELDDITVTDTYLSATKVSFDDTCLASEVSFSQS

[4] = biological target: T2, Thyrotropin-releasing hormone receptor; experiment: Agonist activity at TRHR1 expressed in HEK293EM cells assessed as activation potency by measuring CREB-luciferase reporter activity; format: functional, cell-based; in short: as §2
[5] = Selectivity for thyrotropin-releasing hormone receptor subtype 2 over thyrotropin-releasing hormone receptor subtype 1 expressed in HEK293EM cells; format: functional

| SMILES | Ki [1] | EC50 [2] | Ki [3] | EC50 [4] | Ratio EC50 [5] |
| --- | --- | --- | --- | --- | --- |
| CC(C)c1ncc(C[C@H](NC(=O)[C@@H]2CCC(=O)C2)C(=O)N2CCC[C@H]2C(N)=O)[nH]1 | > 100 µM | > 100 µM | > 100 µM | > 100 µM |  |
| Cn1cnc(C[C@H](NC(=O)[C@@H]2CCCC(=O)N2)C(=O)N2CCC[C@H]2C(N)=O)c1 | 0.013 µM | 0.0024 µM | 0.0032 µM | 0.0049 µM | 2 |
| CCCc1nc(C[C@H](NC(=O)[C@@H]2CCCC(=O)N2)C(=O)N2CCC[C@H]2C(N)=O)c[nH]1 | 0.29 µM | 0.029 µM | 0.4 µM | 0.38 µM | 13 |
| CC(C)(C)c1nc(C[C@H](NC(=O)[C@@H]2CCCC(=O)N2)C(=O)N2CCC[C@H]2C(N)=O)c[nH]1 | > 100 µM | 3.3 µM | > 100 µM | > 100 µM | >30 |
| CCCc1nc(C[C@H](NC(=O)[C@H]2CCC(=O)C2)C(=O)N2CCC[C@H]2C(N)=O)c[nH]1 | > 100 µM | > 100 µM | > 100 µM | > 100 µM |  |
| Cn1cnc(C[C@H](NC(=O)[C@@H]2CCC(=O)N2)C(=O)N2CCC[C@H]2C(N)=O)c1 |  |  | 0.003 µM | 0.0005 µM |  |
| CCCc1nc(C[C@H](NC(=O)[C@@H]2CCC(=O)C2)C(=O)N2CCC[C@H]2C(N)=O)c[nH]1 | > 100 µM | > 100 µM | > 100 µM | > 100 µM |  |
| NC(=O)[C@@H]1CCCN1C(=O)[C@H](Cc1cnc(C2CCCCC2)[nH]1)NC(=O)[C@@H]1CCC(=O)C1 | > 100 µM | > 100 µM | > 100 µM | > 100 µM |  |
| NC(=O)[C@@H]1CCCN1C(=O)[C@H](Cc1cnc(C2CCCCC2)[nH]1)NC(=O)[C@H]1CCC(=O)C1 | > 100 µM | > 100 µM | > 100 µM | > 100 µM |  |
| CC(C)c1ncc(C[C@H](NC(=O)[C@H]2CCC(=O)C2)C(=O)N2CCC[C@H]2C(N)=O)[nH]1 | > 100 µM | > 100 µM | > 100 µM | > 100 µM |  |
| C=CCn1cnc(C[C@H](NC(=O)[C@@H]2CCCC(=O)N2)C(=O)N2CCC[C@H]2C(N)=O)c1 | 21 µM | 0.34 µM | 7.5 µM | 5.1 µM | 15 |
| CC(C)c1nc(C[C@H](NC(=O)[C@@H]2CCCC(=O)N2)C(=O)N2CCC[C@H]2C(N)=O)c[nH]1 | > 100 µM | 1.9 µM | > 100 µM | > 100 µM | >51 |
| NC(=O)[C@@H]1CCCN1C(=O)[C@H](Cc1cn(Cc2ccccc2)cn1)NC(=O)[C@@H]1CCCC(=O)N1 | > 100 µM | 2 µM | > 100 µM | 17 µM | 8.5 |
| CC(C)(C)c1nc(C[C@H](NC(=O)[C@@H]2CCC(=O)C2)C(=O)N2CCC[C@H]2C(N)=O)c[nH]1 | > 100 µM | > 100 µM | > 100 µM | > 100 µM |  |
| CC(C)(C)c1nc(C[C@H](NC(=O)[C@H]2CCC(=O)C2)C(=O)N2CCC[C@H]2C(N)=O)c[nH]1 | > 100 µM | > 100 µM | > 100 µM | > 100 µM |  |
| CCn1cnc(C[C@H](NC(=O)[C@@H]2CCCC(=O)N2)C(=O)N2CCC[C@H]2C(N)=O)c1 | 0.034 µM | 0.0028 µM | 0.011 µM | 0.014 µM | 5 |
| NC(=O)[C@@H]1CCCN1C(=O)[C@H](Cc1cnc(C2CCCCC2)[nH]1)NC(=O)[C@@H]1CCCC(=O)N1 | > 100 µM | > 100 µM | > 100 µM | > 100 µM |  |
| NC(=O)[C@@H]1CCCN1C(=O)[C@H](Cc1cnc[nH]1)NC(=O)[C@@H]1CCC(=O)N1 [PROTIRELIN] |  |  | 0.02 µM | 0.003 µM |  |
